In ChEMBL document CHEMBL1145495, “Polyamine effects on antibiotic susceptibility in bacteria” (2007):
≈ marks a conversion by molar mass, not a printed value. Calls of active or inactive are those of the source. The calls are words filed in the database; no cut-off is given here.

Legend:
[1] = test system: Staphylococcus aureus; assay: Antibacterial activity against Staphylococcus aureus ATCC 3556 after 14 to 16 hrs by broth dilution method; assay type: functional
[2] = test system: Salmonella typhimurium; assay: Antibacterial activity against Salmonella enterica serovar Typhimurium LT2 after 14 to 16 hrs by broth dilution method; assay type: functional, Salmonella enterica subsp. enterica serovar Typhimurium
[3] = test system: Escherichia coli; assay: Antibacterial activity against Escherichia coli K10 after 14 to 16 hrs by broth dilution method; assay type: functional
[4] = test system: Escherichia coli; assay: Antibacterial activity against Escherichia coli K12 after 14 to 16 hrs by broth dilution method; assay type: functional
[5] = test system: Escherichia coli; assay: Antibacterial activity against Escherichia coli C921-61 after 14 to 16 hrs by broth dilution method; assay type: functional
[6] = test system: Staphylococcus aureus; assay: Antibacterial activity against Staphylococcus aureus N315 after 14 to 16 hrs by broth dilution method; assay type: functional
Outline: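 CLSI broth dilution in cation-adjusted Mueller-Hinton broth with serial twofold dilutions, with or without spermine or spermidine added. Overnight cultures were diluted in saline to OD600 0.1–0.12, and about 10^5 CFU were inoculated. Incubation was 14–16 h at 37°C. MIC was confirmed in three independent experiments. E. coli acrA mutants were tested with 1 mM spermine; P. aeruginosa isolates with 1 mM spermine or 20 mM spermidine.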

[7] = test system: Staphylococcus aureus; assay: Antibacterial activity against Staphylococcus aureus Mu50 after 14 to 16 hrs by broth dilution method; assay type: functional
[8] = test system: Salmonella typhimurium; assay: Antibacterial activity against Salmonella enterica serovar Typhimurium LT2 at upto 16 mM after 14 to 16 hrs by broth dilution method; assay type: functional, organism-based; details: Salmonella enterica subsp. enterica serovar Typhimurium
[9] = test system: Staphylococcus aureus; assay: Antibacterial activity against Staphylococcus aureus ATCC 3556 at upto 16 mM after 14 to 16 hrs by broth dilution method; assay type: functional, organism-based
[10] = test system: Staphylococcus aureus; assay: Antibacterial activity against Staphylococcus aureus N315 at upto 16 mM after 14 to 16 hrs by broth dilution method; assay type: functional, organism-based
[11] = test system: Escherichia coli; assay: Antibacterial activity against Escherichia coli C921-61 at upto 16 mM after 14 to 16 hrs by broth dilution method; assay type: functional, organism-based
[12] = test system: Escherichia coli; assay: Antibacterial activity against Escherichia coli K10 at upto 16 mM after 14 to 16 hrs by broth dilution method; assay type: functional, organism-based
[13] = test system: Escherichia coli; assay: Antibacterial activity against Escherichia coli K12 at upto 16 mM after 14 to 16 hrs by broth dilution method; assay type: functional, organism-based
[14] = test system: Staphylococcus aureus; assay: Antibacterial activity against Staphylococcus aureus Mu50 at upto 16 mM after 14 to 16 hrs by broth dilution method; assay type: functional, organism-based

SMILES | MIC [1] | MIC [2] | MIC [3] | MIC [4] | MIC [5] | MIC [6] | MIC [7] | Activity [8] | Activity [9] | Activity [10] | Activity [11] | Activity [12] | Activity [13] | Activity [14]
CC1(C)S[C@@H]2[C@H](NC(=O)[C@H](NC(=O)N3CCNC3=O)c3ccccc3)C(=O)N2[C@H]1C(=O)O [AZLOCILLIN] | 0.5 µg/mL (≈ 1.08 µM) | 16 µg/mL (≈ 34.7 µM) | 16 µg/mL (≈ 34.7 µM) | 16 µg/mL (≈ 34.7 µM) | 8 µg/mL (≈ 17.3 µM) | 16 µg/mL (≈ 34.7 µM) | 16 µg/mL (≈ 34.7 µM) | – | – | – | – | – | – | –
CC1(C)S[C@@H]2[C@H](NC(=O)Cc3ccccc3)C(=O)N2[C@H]1C(=O)O [PENICILLIN G] | ≤ 0.06 µg/mL | 16 µg/mL (≈ 47.8 µM) | 64 µg/mL (≈ 191 µM) | 64 µg/mL (≈ 191 µM) | – | 32 µg/mL (≈ 95.7 µM) | 32 µg/mL (≈ 95.7 µM) | – | – | – | – | – | – | –
NC[C@H]1O[C@H](O[C@H]2[C@H](O)[C@@H](O[C@H]3O[C@H](CO)[C@@H](O)[C@H](N)[C@H]3O)[C@H](N)C[C@@H]2N)[C@H](O)[C@@H](O)[C@@H]1O [KANAMYCIN] | – | 4 µg/mL (≈ 8.26 µM) | 2 µg/mL (≈ 4.13 µM) | 4 µg/mL (≈ 8.26 µM) | 4 µg/mL (≈ 8.26 µM) | – | – | – | – | – | – | – | – | –
CC[C@H]1OC(=O)[C@H](C)[C@@H](O[C@H]2C[C@@](C)(OC)[C@@H](O)[C@H](C)O2)[C@H](C)[C@@H](O[C@@H]2O[C@H](C)C[C@H](N(C)C)[C@H]2O)[C@](C)(O)C[C@@H](C)C(=O)[C@H](C)[C@@H](O)[C@]1(C)O [ERYTHROMYCIN] | – | 64 µg/mL (≈ 87.2 µM) | 64 µg/mL (≈ 87.2 µM) | 64 µg/mL (≈ 87.2 µM) | 64 µg/mL (≈ 87.2 µM) | – | – | – | – | – | – | – | – | –
CO/N=C(\C(=O)N[C@@H]1C(=O)N2C(C(=O)O)=C(COC(C)=O)CS[C@H]12)c1csc(N)n1 [CEFOTAXIME] | 0.5 µg/mL (≈ 1.1 µM) | – | – | – | – | 2 µg/mL (≈ 4.39 µM) | > 1020 µg/mL | – | – | – | – | – | – | –
CC1(C)S[C@@H]2[C@H](NC(=O)[C@H](C(=O)O)c3ccsc3)C(=O)N2[C@H]1C(=O)O [TICARCILLIN] | 1 µg/mL (≈ 2.6 µM) | 4 µg/mL (≈ 10.4 µM) | 8 µg/mL (≈ 20.8 µM) | 8 µg/mL (≈ 20.8 µM) | 4 µg/mL (≈ 10.4 µM) | 32 µg/mL (≈ 83.2 µM) | 512 µg/mL (≈ 1330 µM) | – | – | – | – | – | – | –
CO[C@@H]1[C@@H](OC(N)=O)[C@@H](O)[C@H](Oc2ccc3c(O)c(NC(=O)c4ccc(O)c(CC=C(C)C)c4)c(=O)oc3c2C)OC1(C)C [NOVOBIOCIN] | – | > 1020 µg/mL | > 1020 µg/mL | > 1020 µg/mL | 512 µg/mL (≈ 836 µM) | – | – | – | – | – | – | – | – | –
CCN1CCN(C(=O)N[C@@H](C(=O)N[C@@H]2C(=O)N3[C@@H]2SC(C)(C)[C@@H]3C(=O)O)c2ccccc2)C(=O)C1=O [PIPERACILLIN] | 0.5 µg/mL (≈ 0.966 µM) | 4 µg/mL (≈ 7.73 µM) | 2 µg/mL (≈ 3.86 µM) | 2 µg/mL (≈ 3.86 µM) | 2 µg/mL (≈ 3.86 µM) | 32 µg/mL (≈ 61.8 µM) | 128 µg/mL (≈ 247 µM) | – | – | – | – | – | – | –
NCCCCNCCCN | – | – | – | – | – | – | – | inactive | inactive | inactive | inactive | inactive | inactive | inactive
CCN1CCN(C(=O)N[C@@H](C(=O)N[C@@H]2C(=O)N3C(C(=O)O)=C(CSc4nnnn4C)CS[C@H]23)c2ccc(O)cc2)C(=O)C1=O [CEFOPERAZONE] | 1 µg/mL (≈ 1.55 µM) | – | – | – | – | 4 µg/mL (≈ 6.2 µM) | > 1020 µg/mL | – | – | – | – | – | – | –
CC(=O)O[C@H]1C[C@@]2(C)[C@@H](C[C@@H](O)[C@H]3[C@@]4(C)CC[C@@H](O)[C@@H](C)[C@@H]4CC[C@@]32C)/C1=C(\CCC=C(C)C)C(=O)O [FUSIDIC ACID] | – | > 1020 µg/mL | > 1020 µg/mL | 1020 µg/mL (≈ 1980 µM) | 1020 µg/mL (≈ 1980 µM) | – | – | – | – | – | – | – | – | –
CC(=O)OCC1=C(C(=O)O)N2C(=O)[C@@H](NC(=O)Cc3cccs3)[C@H]2SC1 [CEPHALOTHIN] | 0.5 µg/mL (≈ 1.26 µM) | – | – | – | – | 1 µg/mL (≈ 2.52 µM) | 64 µg/mL (≈ 161 µM) | – | – | – | – | – | – | –
